Reference: ChEMBL document CHEMBL4145630, “Development of Highly Potent and Selective Steroidal Inhibitors and Degraders of CDK8” (ACS Med Chem Lett, 2018)
pIC50: −log10 of the molar value.

What was measured:
[1] = target: T1, Cyclin-dependent kinase 8 (Homo sapiens, UniProt P49336); assay: Inhibition of wild-type human partial length CDK8 (M1 to T360 residues) expressed in bacterial expression system at 10 uM by Kinomescan method relative to control
How it was run: (§1)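 Ambit KINOMEscan binding panel run at a single 10 μM concentration; results expressed relative to control, with a 90% inhibition cutoff applied.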

[2] = target: T2, Serine/threonine-protein kinase Nek1 (Homo sapiens) (UniProt Q96PY6); assay: Inhibition of wild-type human partial length NEK1 (M1 to K278 residues) expressed in bacterial expression system at 10 uM by Kinomescan method relative to control; how it was run: as §1
T2 sequence (whole entry): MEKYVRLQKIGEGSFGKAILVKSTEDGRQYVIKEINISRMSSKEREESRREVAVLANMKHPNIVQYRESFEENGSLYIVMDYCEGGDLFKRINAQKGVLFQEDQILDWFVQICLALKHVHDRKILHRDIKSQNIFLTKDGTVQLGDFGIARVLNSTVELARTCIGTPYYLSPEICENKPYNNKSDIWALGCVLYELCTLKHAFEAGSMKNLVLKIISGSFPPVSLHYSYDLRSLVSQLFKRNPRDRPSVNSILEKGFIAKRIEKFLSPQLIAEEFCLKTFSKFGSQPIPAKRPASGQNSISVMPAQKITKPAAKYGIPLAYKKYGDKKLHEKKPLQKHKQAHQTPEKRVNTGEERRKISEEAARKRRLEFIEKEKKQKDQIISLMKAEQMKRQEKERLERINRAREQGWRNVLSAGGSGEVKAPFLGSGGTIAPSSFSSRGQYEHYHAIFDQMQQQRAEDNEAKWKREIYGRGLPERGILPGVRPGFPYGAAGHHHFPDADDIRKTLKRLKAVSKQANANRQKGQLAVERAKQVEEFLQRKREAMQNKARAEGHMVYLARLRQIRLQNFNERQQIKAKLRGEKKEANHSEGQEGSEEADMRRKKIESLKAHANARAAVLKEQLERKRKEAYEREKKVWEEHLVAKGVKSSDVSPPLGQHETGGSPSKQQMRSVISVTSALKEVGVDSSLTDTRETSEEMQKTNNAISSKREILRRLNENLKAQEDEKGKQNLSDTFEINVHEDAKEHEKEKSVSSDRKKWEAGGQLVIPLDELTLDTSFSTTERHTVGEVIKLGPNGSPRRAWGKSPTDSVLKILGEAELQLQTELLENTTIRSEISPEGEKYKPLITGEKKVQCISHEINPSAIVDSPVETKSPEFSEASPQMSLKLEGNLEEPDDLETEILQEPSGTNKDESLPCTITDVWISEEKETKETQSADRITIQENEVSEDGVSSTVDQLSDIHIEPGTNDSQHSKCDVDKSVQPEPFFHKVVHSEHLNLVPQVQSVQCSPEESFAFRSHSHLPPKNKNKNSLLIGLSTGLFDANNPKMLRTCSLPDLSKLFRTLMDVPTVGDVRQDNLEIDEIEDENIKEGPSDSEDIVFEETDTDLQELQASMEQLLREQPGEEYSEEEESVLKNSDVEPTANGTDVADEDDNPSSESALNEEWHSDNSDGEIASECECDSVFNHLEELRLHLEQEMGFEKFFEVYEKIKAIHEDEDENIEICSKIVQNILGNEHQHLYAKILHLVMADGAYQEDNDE

[3] = target: 1-phosphatidylinositol 3-phosphate 5-kinase (Homo sapiens) (UniProt Q9Y2I7); assay: Inhibition of wild-type human partial length PIKFYVE (F1512 to C2098 residues) expressed in mammalian expression system at 10 uM by Kinomescan method relative to control; how it was run: as §1
Sequence of 1-phosphatidylinositol 3-phosphate 5-kinase (Homo sapiens) (Q9Y2I7 whole entry, the tested form may be a part): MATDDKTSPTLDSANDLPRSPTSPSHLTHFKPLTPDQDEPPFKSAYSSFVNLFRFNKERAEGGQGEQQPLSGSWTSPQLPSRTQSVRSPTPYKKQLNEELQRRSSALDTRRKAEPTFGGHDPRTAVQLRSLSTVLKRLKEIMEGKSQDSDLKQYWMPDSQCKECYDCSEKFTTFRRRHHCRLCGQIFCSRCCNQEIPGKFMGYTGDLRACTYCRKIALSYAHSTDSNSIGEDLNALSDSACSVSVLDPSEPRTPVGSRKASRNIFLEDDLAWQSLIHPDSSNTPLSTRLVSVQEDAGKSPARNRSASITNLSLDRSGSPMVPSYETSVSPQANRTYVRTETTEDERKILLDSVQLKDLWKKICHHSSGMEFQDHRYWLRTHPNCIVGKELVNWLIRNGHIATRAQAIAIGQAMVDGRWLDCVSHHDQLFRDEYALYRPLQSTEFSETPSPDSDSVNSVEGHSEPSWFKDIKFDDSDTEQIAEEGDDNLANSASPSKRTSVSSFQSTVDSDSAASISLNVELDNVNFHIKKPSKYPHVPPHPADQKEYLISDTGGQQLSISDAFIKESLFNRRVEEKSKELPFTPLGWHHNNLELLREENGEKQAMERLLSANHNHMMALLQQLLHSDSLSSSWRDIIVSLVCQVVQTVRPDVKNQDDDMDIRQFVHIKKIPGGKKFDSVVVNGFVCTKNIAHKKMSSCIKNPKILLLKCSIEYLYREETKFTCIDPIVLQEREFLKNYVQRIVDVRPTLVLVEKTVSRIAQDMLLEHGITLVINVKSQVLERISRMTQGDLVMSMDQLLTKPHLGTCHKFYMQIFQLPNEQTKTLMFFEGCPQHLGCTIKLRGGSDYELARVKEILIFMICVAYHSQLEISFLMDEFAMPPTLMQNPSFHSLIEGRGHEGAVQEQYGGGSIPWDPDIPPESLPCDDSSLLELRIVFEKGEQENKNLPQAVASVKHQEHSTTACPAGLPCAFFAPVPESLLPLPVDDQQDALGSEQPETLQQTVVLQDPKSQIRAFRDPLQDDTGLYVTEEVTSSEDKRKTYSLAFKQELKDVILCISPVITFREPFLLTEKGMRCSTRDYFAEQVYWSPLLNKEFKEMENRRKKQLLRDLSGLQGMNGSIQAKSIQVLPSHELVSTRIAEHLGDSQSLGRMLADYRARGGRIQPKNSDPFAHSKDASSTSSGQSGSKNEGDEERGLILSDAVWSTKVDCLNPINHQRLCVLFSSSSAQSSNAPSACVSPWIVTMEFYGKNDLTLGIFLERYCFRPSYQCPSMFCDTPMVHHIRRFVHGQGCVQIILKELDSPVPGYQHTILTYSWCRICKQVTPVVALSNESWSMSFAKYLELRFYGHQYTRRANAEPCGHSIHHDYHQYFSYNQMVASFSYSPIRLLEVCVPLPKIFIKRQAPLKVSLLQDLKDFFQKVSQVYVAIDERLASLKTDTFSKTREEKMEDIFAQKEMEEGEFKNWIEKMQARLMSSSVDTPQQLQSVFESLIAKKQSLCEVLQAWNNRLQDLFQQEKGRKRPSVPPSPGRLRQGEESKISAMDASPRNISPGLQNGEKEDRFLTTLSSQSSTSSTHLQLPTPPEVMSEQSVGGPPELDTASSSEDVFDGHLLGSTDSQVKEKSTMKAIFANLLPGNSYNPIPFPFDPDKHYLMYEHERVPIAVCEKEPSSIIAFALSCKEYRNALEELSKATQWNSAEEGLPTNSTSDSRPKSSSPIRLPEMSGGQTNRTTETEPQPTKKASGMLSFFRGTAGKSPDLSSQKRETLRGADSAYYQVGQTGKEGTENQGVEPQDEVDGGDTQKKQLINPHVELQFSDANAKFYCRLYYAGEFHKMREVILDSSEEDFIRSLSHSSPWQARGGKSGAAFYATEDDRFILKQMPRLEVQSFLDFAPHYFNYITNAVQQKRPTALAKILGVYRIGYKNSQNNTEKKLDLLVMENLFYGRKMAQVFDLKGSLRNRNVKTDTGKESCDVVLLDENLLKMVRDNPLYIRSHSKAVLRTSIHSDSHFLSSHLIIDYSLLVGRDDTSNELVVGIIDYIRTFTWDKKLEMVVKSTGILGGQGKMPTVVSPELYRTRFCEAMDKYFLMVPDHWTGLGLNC

[4] = target: T1, Cyclin-dependent kinase 8; assay: Inhibition of CDK8 in human HepG2 cells assessed as reduction in IFNgamma-induced STAT1 phosphorylation at S727 measured after 18 hrs by Western blot analysis; format: cell-based
[5] = target: T3, Cyclin-dependent kinase 19 (Homo sapiens, UniProt Q9BWU1); assay: Inhibition of human CDK19 (M1 to N360 residues) expressed in bacterial expression system at 10 uM by KINOMEscan assay relative to control
T3 sequence (Q9BWU1 whole entry, the tested form may be a part): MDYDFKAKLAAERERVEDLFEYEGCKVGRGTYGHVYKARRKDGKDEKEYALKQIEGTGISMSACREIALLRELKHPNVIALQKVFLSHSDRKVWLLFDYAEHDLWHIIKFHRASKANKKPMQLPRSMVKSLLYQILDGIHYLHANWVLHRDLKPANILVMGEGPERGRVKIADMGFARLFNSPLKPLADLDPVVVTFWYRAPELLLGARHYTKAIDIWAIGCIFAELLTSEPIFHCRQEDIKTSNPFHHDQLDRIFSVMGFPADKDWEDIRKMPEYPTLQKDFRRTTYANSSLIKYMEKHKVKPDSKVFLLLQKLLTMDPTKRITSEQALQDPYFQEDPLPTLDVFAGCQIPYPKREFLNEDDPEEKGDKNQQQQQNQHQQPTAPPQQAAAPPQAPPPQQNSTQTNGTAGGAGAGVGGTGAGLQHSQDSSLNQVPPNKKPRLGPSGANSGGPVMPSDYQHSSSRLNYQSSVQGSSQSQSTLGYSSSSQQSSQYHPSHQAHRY

[6] = target: T4, Serine/threonine-protein kinase Nek1 (Homo sapiens, UniProt Q96PY6); assay: Inhibition of wild-type human partial length NEK1 (M1 to K278 residues) expressed in bacterial expression system by Kinomescan method
T4 sequence (Q96PY6 whole entry): T2 sequence (whole entry)

[7] = target: T3, Cyclin-dependent kinase 19; assay: Inhibition of human CDK19 (M1 to N360 residues) expressed in bacterial expression system by KINOMEscan assay
[8] = target: T1, Cyclin-dependent kinase 8; assay: Inhibition of CDK8 (unknown origin)

T1 sequence (P49336 whole entry, the tested form may be a part): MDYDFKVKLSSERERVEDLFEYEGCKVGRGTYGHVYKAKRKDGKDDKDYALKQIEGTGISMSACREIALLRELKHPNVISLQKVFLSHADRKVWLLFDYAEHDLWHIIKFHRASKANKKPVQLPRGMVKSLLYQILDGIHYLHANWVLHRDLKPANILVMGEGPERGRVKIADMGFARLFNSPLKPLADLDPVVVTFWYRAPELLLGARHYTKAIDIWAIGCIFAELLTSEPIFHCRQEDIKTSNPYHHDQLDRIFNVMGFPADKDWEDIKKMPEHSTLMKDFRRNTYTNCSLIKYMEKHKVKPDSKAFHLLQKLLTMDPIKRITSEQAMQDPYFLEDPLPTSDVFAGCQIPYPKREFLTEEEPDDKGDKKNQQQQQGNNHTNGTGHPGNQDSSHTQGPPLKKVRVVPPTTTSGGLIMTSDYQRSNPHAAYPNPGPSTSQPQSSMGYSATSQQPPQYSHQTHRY

CN(C)[C@H]1CC[C@@]2(C)C(=CC[C@H]3[C@@H]4CC[C@H](c5ccc6ccncc6c5)[C@@]4(C)CC[C@@H]32)C1
inhibition [1]: > 90% | inhibition [2]: > 90% | inhibition [3]: > 90% | inhibition [4]: Dose-dependent effect | inhibition [5]: > 90% | pIC50 [6]: < 5.00 | pIC50 [7]: 8.10 | pIC50 [8]: 7.80
